From ChEMBL document CHEMBL1122018, “Synthesis and orexigenic activity of some 1-methyl-4-piperidylidene-Substituted pyrrolo[2,1-g][3] benzazepine and dibenzocycloheptene derivatives” (1982) come the findings set out here.

Assay type in all cases: functional
The subject of assay [1] is Felis catus. Description: Average food consumed at the dose of 0.25 mg/kg (po) using 10 cats per dose level at 180 min (control day/ test day); 40/210.
For assay [2], the system named is Felis catus. As to the kind of experiment: Average food consumed at the dose of 0.50 mg/kg (po) using 10 cats per dose level at 30 min (control day/ test day); 24/93. Particulars: dose 0.5 mg/kg. In short, it runs like this:
(§1)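 Cats given test compound suspended in 1% methylcellulose, or 1% methylcellulose placebo, by gavage 30 min before a preweighed test meal. Food was offered in surplus for 3 h, and intake was found by reweighing at 30, 60 and 180 min. Ten cats per dose, each dosed no more than once weekly. Test-day intake was compared with the preceding control day by two-tailed paired t test (p < 0.05); values are mean ± SD.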

The test system of assay [3] is Felis catus. Description: Average food consumed at the dose of 0.50 mg/kg (po) using 10 cats per dose level at 60 min (control day/ test day); 23/129. Particulars: dose 0.5 mg/kg. In short, it runs like this:
as §1

In assay [4] the test system is Felis catus. Description: Average food consumed at the dose of 0.031 mg/kg (po) using 10 cats per dose level at 180 min (control day/ test day); 34/172.
The subject of assay [5] is Felis catus. As to the kind of experiment: Average food consumed at the dose of 0.031 mg/kg (po) using 10 cats per dose level at 180 min (control day/ test day); 52/182.
Assay [6] has as its system Felis catus. As to the kind of experiment: Average food consumed at the dose of 0.031 mg/kg (po) using 10 cats per dose level at 30 min (control day/ test day); 18/88.
The test system of assay [7] is Felis catus. Description: Average food consumed at the dose of 0.031 mg/kg (po) using 10 cats per dose level at 30 min (control day/ test day); 25/67.
The subject of assay [8] is Felis catus. Description: Average food consumed at the dose of 0.031 mg/kg (po) using 10 cats per dose level at 60 min (control day/ test day); 25/105.
Assay [9] has as its system Felis catus. Description: Average food consumed at the dose of 0.031 mg/kg (po) using 10 cats per dose level at 60 min (control day/ test day); 9/113.
In assay [10] the test system is Felis catus. Description: Average food consumed at the dose of 0.50 mg/kg (po) using 10 cats per dose level at 180 min (control day/ test day); 35/194. As to conditions: dose 0.5 mg/kg. In short, it runs like this: as §1
In assay [11] the test system is Felis catus. Description: Average food consumed at the dose of 0.25 mg/kg (po) using 10 cats per dose level at 30 min (control day/ test day); 37/98. In short, it runs like this:
as §1

Assay [12] has as its system Felis catus. As to the kind of experiment: Average food consumed at the dose of 0.25 mg/kg (po) using 10 cats per dose level at 60 min (control day/ test day); 46/128. In short, it runs like this: as §1
In assay [13] the test system is Felis catus. As to the kind of experiment: Average food consumed at the dose of 0.50 mg/kg (po) using 10 cats per dose level at 30 min (control day/ test day); 33/109. Particulars: dose 0.5 mg/kg. An outline of the steps: as §1
The test system of assay [14] is Felis catus. Description: Average food consumed at the dose of 0.50 mg/kg (po) using 10 cats per dose level at 60 min (control day/ test day); 45/142. Particulars: dose 0.5 mg/kg. An outline of the steps:
as §1

Assay [15] deals with Felis catus. Description: Average food consumed at the dose of 0.50 mg/kg (po) using 10 cats per dose level at 180 min (control day/ test day); 43/193. Particulars: dose 0.5 mg/kg. In short, it runs like this:
as §1

The subject of assay [16] is Felis catus. As to the kind of experiment: Average food consumed at the dose of 0.063 mg/kg (po) using 10 cats per dose level at 30 min (control day/ test day); 33/122.
In assay [17] the test system is Felis catus. Description: Average food consumed at the dose of 0.063 mg/kg (po) using 10 cats per dose level at 60 min (control day/ test day); 32/138.
Assay [18] has as its system Felis catus. As to the kind of experiment: Average food consumed at the dose of 0.25 mg/kg (po) using 10 cats per dose level at 180 min (control day/ test day); 30/170.
Assay [19] relates to Felis catus. As to the kind of experiment: Average food consumed at the dose of 0.50 mg/kg (po) using 10 cats per dose level at 30 min (control day/ test day); 38/105. As to conditions: dose 0.5 mg/kg. An outline of the steps:
as §1

Assay [20] has as its system Felis catus. Description: Average food consumed at the dose of 0.016 mg/kg (po) using 10 cats per dose level at 180 min (control day/ test day); 39/190.
Assay [21] deals with Felis catus. Description: Average food consumed at the dose of 0.016 mg/kg (po) using 10 cats per dose level at 30 min (control day/ test day); 25/104.
The subject of assay [22] is Felis catus. As to the kind of experiment: Average food consumed at the dose of 0.016 mg/kg (po) using 10 cats per dose level at 60 min (control day/ test day); 30/137.
Assay [23] relates to Felis catus. Description: Average food consumed at the dose of 0.031 mg/kg (po) using 10 cats per dose level at 180 min (control day/ test day); 24/152.
Assay [24] has as its system Felis catus. Description: Average food consumed at the dose of 0.031 mg/kg (po) using 10 cats per dose level at 30 min (control day/ test day); 20/75.
The subject of assay [25] is Felis catus. Description: Average food consumed at the dose of 0.031 mg/kg (po) using 10 cats per dose level at 60 min (control day/ test day); 14/95.
In assay [26] the test system is Felis catus. As to the kind of experiment: Average food consumed at the dose of 0.063 mg/kg (po) using 10 cats per dose level at 180 min (control day/ test day); 26/204.
In assay [27] the test system is Felis catus. Description: Average food consumed at the dose of 0.50 mg/kg (po) using 10 cats per dose level at 60 min (control day/ test day); 42/155. As to conditions: dose 0.5 mg/kg. An outline of the steps:
as §1

Assay [28] relates to Felis catus. As to the kind of experiment: Average food consumed at the dose of 0.50 mg/kg (po) using 10 cats per dose level at 180 min (control day/ test day); 45/221. As to conditions: dose 0.5 mg/kg. An outline of the steps: as §1
The subject of assay [29] is Felis catus. As to the kind of experiment: Average food consumed at the dose of 0.25 mg/kg (po) using 10 cats per dose level at 30 min (control day/ test day); 20/89.
In assay [30] the test system is Felis catus. Description: Average food consumed at the dose of 0.25 mg/kg (po) using 10 cats per dose level at 60 min (control day/ test day); 26/127. An outline of the steps: as §1

As for `CN1CCC(=C2c3cc(C(=O)O)ccc3C=Cn3cccc32)CC1.Cl`, the Average consumed is recorded as 176 g in [1]; 78 g in assay [2]; 114 g in assay [3]; 145 g in assay [4]; 184 g in assay [5]; 65 g in [6]. Moreover, the Average consumed in assay [7] came to 55 g; in assay [8] it was 84 g; in assay [9], 98 g; in assay [10], 170 g; in assay [11], 73 g; in assay [12], 112 g.

For the molecule `CN1CCC(=C2c3cc(C(=O)O)ccc3CCn3cccc32)CC1.Cl`, the Average consumed in assay [13] was 92 g; in [14] it was 125 g; in [15], 173 g.

`CN1CCC(=C2c3ccccc3CCc3ccc(C(=O)O)cc32)CC1.Cl`: the Average consumed in [16] is 88 g; in assay [17] it was 118 g; in assay [18], 145 g; in assay [19] it was 84 g; in assay [20], 180 g; in assay [21], 97 g. For the same molecule, the Average consumed is recorded as 139 g in [22]; 126 g in assay [23]; 53 g in [24]; 83 g in [25]; 174 g in assay [26]; 102 g in [27]. The Average consumed is reported as 134 g in assay [28], 68 g in assay [29] and 102 g in assay [30].
